Test results taken from PubChem BioAssay.
Activity calls are given as the source filed them.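 Rule for the calls, unless noted: active = viability at or below 30% in both replicate assays; inconclusive = viability at or below 30% in just one of the two assays; inactive = the rest.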

Key:
[1] = Her2 expression decrease, cell viability multiplex – SKBR3 breast tumor cells, AlphaScreen, ATP viability, primary screen (AID 461;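 active = Her2 level under about 52% in both replicate screens, with viability over 70% of control, limit read from the data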;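 for Her2 level: lower value means less Her2 protein in the cells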;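 for viability: percent of carrier control wells set as 100% viability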); conditions: SKBR3 Her2 protein level, 18-24 h, measured here: SKBR3 viability, ATP luminescence, at 10 µM
[2] = molecular target: Receptor tyrosine-protein kinase erbB-2 (Homo sapiens) (UniProt P04626); assay: as above; conditions: 18-24 h, at 10 µM, stronger effect = lower value
[3] = reduced viability of SK-BR-3 breast cancer cells – cell-based, 24 h, human, pilot screen (AID 572;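 active = viability at or below 10% of carrier control in both of two separate runs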;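 note: compound exposure lasted between 18 and 24 h rather than exactly 24 h; 100% = carrier-treated control wells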); conditions: SK-BR-3 viability, CellTiter-Glo luminescence, at 10 µM, stronger effect = lower value
[4] = HUVEC growth inhibition – cell-based, human, primary screen (AID 575); conditions: HUVEC proliferation, CellTiter-Glo luminescence, 72 h; at 10 µM; stronger effect = lower value;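 note: 100% = median of untreated cell wells with 0.1% DMSO on each plate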
How it was run: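 Material: primary human umbilical vein endothelial cells / Schedule: 72 h exposure, 37 °C, 5% CO2, 30 min RT equilibration / Signal: ATP-based CellTiter-Glo luminescent read / Read-out basis: percent of median DMSO-control luminescence / Control set: 32 DMSO-only cell-control wells (high), 32 MePR drug-control wells (low) per plate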

[5] = H69AR cell proliferation blockers – human, duplicate replicates, primary screen (AID 580;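 active = viability at or under a set limit in both replicates, limit being median viability minus 3 SD, cut at about 48% in these data, passing the limit was not always enough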;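 note: 100% = mean luminescence of untreated wells and 0% = no signal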); conditions: H69AR lung tumor cells viability, ATP luminescence, 72 h; at 10 µM; stronger effect = lower value
[6] = MRP1 drug-resistance reversers in H69AR cells – cell-based, doxorubicin co-treatment, pilot screen (AID 601;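 active = viability loss from added drug above about 55%, and viability with drug at most 40%, in both replicates, limit read from the data, passing the limit was not always enough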); conditions: CellTiter-Glo, 72 h, at 10 µM; for differential viability (reversal): stronger effect = higher value
[7] = yeast transport mutant growth inhibition pilot in 384-well plates, post-Golgi transport modulator project (AID 636; in the data active = inhibition above about 31%); conditions: absorbance 615 nm, about 18 h, stronger effect = higher value
[8] = growth suppression of yeast trafficking mutant, preliminary HTS, modulators of trafficking downstream of Golgi apparatus project, 1536-format plate, OD 615 nm (AID 637; in the data active = inhibition above about 30%); conditions: yeast transport mutant growth, absorbance 615 nm, 18 h; stronger effect = higher value
[9] = H69AR cells + 2 uM doxorubicin, measured here: viability with 2 uM doxorubicin, stronger effect = lower value
[10] = H69AR cells, compound alone cytotoxicity

Chain of Receptor tyrosine-protein kinase erbB-2 (Homo sapiens) (P04626 whole entry, looked up): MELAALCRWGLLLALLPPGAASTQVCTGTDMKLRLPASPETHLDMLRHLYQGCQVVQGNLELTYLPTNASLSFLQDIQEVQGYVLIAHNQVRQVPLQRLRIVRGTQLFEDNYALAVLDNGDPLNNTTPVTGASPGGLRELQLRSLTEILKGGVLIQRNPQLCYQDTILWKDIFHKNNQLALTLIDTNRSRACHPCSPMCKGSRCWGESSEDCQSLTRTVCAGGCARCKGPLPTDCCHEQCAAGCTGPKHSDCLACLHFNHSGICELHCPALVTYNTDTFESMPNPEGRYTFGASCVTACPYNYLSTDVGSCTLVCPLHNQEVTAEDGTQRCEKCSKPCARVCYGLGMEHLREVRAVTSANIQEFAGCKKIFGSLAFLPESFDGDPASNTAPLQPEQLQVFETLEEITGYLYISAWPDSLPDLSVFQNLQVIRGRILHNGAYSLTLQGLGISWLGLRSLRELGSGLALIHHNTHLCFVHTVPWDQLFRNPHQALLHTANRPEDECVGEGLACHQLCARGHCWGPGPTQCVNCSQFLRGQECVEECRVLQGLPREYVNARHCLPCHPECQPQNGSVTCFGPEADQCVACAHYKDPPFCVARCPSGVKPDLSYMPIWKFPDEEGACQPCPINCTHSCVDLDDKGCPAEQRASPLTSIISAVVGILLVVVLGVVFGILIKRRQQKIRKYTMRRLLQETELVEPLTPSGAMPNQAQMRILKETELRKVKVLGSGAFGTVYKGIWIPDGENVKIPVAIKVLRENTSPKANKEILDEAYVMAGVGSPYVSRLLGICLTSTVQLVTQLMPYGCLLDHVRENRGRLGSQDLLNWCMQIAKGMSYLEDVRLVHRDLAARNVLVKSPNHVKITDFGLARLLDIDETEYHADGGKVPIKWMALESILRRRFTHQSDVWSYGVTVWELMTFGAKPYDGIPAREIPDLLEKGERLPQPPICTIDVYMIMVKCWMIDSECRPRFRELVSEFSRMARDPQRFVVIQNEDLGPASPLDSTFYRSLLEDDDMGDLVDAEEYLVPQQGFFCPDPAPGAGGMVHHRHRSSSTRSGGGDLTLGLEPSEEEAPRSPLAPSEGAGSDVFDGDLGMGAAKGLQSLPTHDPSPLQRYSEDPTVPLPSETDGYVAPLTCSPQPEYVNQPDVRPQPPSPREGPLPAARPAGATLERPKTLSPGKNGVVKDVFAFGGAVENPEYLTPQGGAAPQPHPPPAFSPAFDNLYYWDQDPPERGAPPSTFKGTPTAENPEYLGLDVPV

SMILES | viability [1] [%] | Her2 level [2] | viability [3] | viability [4] | viability [5] | differential viability (reversal) ([6]; H69AR cells + 2 uM doxorubicin) | viability [6, 9] [%] | viability [6, 10] [%] | inhibition [7] | inhibition [8]
CCC1Oc2ccccc2N(CC(=O)Nc2ccc(OC)cc2OC)C1=O (stereo not given) | 90.5 | 95.5% (inactive) | 90.5% (inactive) | 106% (inactive) | 100% (inactive) | 15% (inactive) | 85.3 | 100 | -2.24% (inactive) | -1.09% (inactive)
COc1ccc(-n2ncc3c(=O)n(CC(=O)OCc4ccccc4)cnc32)cc1 | 83 | 104% (inactive) | 83% (inactive) | 99.1% (inactive) | 97.8% (inactive) | 12% (inactive) | 85.8 | 97.8 | 0% (inactive) | 0.5% (inactive)
O=C1CC(N2CCOCC2)C(=O)N1c1ccccc1Cl (stereo not given) | 103 | 87.5% (inactive) | 103% (inactive) | 87.2% (inactive) | 104% (inactive) | 7.5% (inactive) | 96.6 | 104 | -6.4% (inactive) | -5.24% (inactive)
CN1C(=O)NC(NC(=O)C2CCCCC2)(C(F)(F)F)C1=O (stereo not given) | 93 | 85% (inactive) | 93% (inactive) | 98.7% (inactive) | 106% (inactive) | 6.06% (inactive) | 99.8 | 106 | -0.92% (inactive) | -0.65% (inactive)
COc1ccc(-c2nnc(SCC(=O)N3CCCCC3)o2)cc1OC | 104 | 104% (inactive) | 104% (inactive) | 88.7% (inactive) | 97.5% (inactive) | 5.33% (inactive) | 92.1 | 97.5 | -2.93% (inactive) | -5.9% (inactive)
COC(=O)c1ccccc1S(=O)(=O)NC(=O)c1ccccc1 | 107 | 74% (inactive) | 107% (inactive) | 107% (inactive) | 88.2% (inactive) | 5.66% (inactive) | 82.5 | 88.2 | -1.82% (inactive) | -3.81% (inactive)
CS(=O)(=O)N1CCCC(C(=O)NCCCN2CCc3ccccc3C2)C1 (stereo not given) | 93 | 102% (inactive) | 93% (inactive) | 102% (inactive) | 95.1% (inactive) | 7.38% (inactive) | 87.8 | 95.1 | -0.91% (inactive) | -8.89% (inactive)
CNC(=O)c1c(O)c2cccc3c2n(c1=O)CC3 | 83.5 | 86% (inactive) | 83.5% (inactive) | 101% (inactive) | 89.5% (inactive) | -5.95% (inactive) | 95.5 | 89.5 | -0.13% (inactive) | -4.52% (inactive)
CC1Cc2nc(SCC(=O)Nc3ccc(F)cc3F)n(C)c(=O)c2S1 (stereo not given) | 90 | 100% (inactive) | 90% (inactive) | 102% (inactive) | 91.7% (inactive) | -8.34% (inactive) | 100 | 91.7 | -1.78% (inactive) | 2.7% (inactive)
O=c1c2c3nc4ccccc4nc3n(CC3CCCO3)c2ncn1CCc1ccccc1 (stereo not given) | 97 | 83.5% (inactive) | 97% (inactive) | 76.2% (inactive) | 70.4% (inactive) | 38.6% (inactive) | 31.8 | 70.4 | -6.93% (inactive) | -2.62% (inactive)
CCOC(=O)C1CCCN(CCC(C)c2ccccc2)C1 (stereo not given) | 94 | 84.5% (inactive) | 94% (inactive) | 106% (inactive) | 95.7% (inactive) | 11.3% (inactive) | 84.3 | 95.7 | -6.8% (inactive) | 4.1% (inactive)
CCOC(=O)c1ccc(NC(=O)CCc2c(C)nc3ncnn3c2C)cc1 | 88 | 95.5% (inactive) | 88% (inactive) | 107% (inactive) | 92.7% (inactive) | -9.71% (inactive) | 102 | 92.7 | 1.37% (inactive) | -5.56% (inactive)
O=C(COc1ccc(Cl)cc1)Nc1nc(-c2cccs2)cs1 | 96 | 74.5% (inactive) | 96% (inactive) | 79.9% (inactive) | 77.5% (inactive) | -7.15% (inactive) | 84.6 | 77.5 | 3.55% (inactive) | 0.18% (inactive)
O=C(Cc1ccccc1)N1CCCC(c2nc(-c3cccs3)no2)C1 (stereo not given) | 91.5 | 111% (inactive) | 91.5% (inactive) | 95.5% (inactive) | 102% (inactive) | 16.8% (inactive) | 85.7 | 102 | -5.27% (inactive) | -3.61% (inactive)
CCOc1ccccc1C1NC(=O)NC(C)=C1C(=O)OC1CCCC1C (stereo not given) | 94.5 | 69% (inactive) | 94.5% (inactive) | 82.5% (inactive) | 78.1% (inactive) | 2.33% (inactive) | 75.8 | 78.1 | -1.73% (inactive) | 0.81% (inactive)
CN(Cc1ccccc1)Cc1c[nH]c2ccccc12 | 87 | 96.5% (inactive) | 87% (inactive) | 79.7% (inactive) | 89.8% (inactive) | -6.54% (inactive) | 96.3 | 89.8 | -4.61% (inactive) | -1.5% (inactive)

SMILES | viability [1] [%] | Her2 level [2] | viability [3] | viability [4] | viability [5] | differential viability (reversal) ([6]; H69AR cells + 2 uM doxorubicin) | viability [6, 9] [%] | viability [6, 10] [%] | inhibition [7] | inhibition [8]
CCc1nnc(NC(=O)C2CC(=O)N(Cc3ccco3)C2)s1 (stereo not given) | 107 | 95% (inactive) | 107% (inactive) | 111% (inactive) | 98.4% (inactive) | 4% (inactive) | 94.4 | 98.4 | -2.93% (inactive) | 2.1% (inactive)
CC(C)c1cc(C(=O)NCc2ccco2)no1 | 101 | 99.5% (inactive) | 101% (inactive) | 84.3% (inactive) | 80.4% (inactive) | 5.93% (inactive) | 74.5 | 80.4 | 0.13% (inactive) | -2.83% (inactive)
CCc1ccccc1NC(=O)CN(c1cccc(OC)c1)S(C)(=O)=O | 112 | 124% (inactive) | 112% (inactive) | 110% (inactive) | 100% (inactive) | 14.6% (inactive) | 85.8 | 100 | -4% (inactive) | -7.74% (inactive)
c1ccc(-c2nnc(OCCN3CCOCC3)c3ccccc23)cc1 | 112 | 118% (inactive) | 112% (inactive) | 87.3% (inactive) | 84.2% (inactive) | -5.76% (inactive) | 89.9 | 84.2 | -4.08% (inactive) | 2.62% (inactive)
COc1ccc(Oc2c(C)oc3cc(OC(=O)N4CCOCC4)ccc3c2=O)cc1 | 91 | 99% (inactive) | 91% (inactive) | 105% (inactive) | 101% (inactive) | -0.51% (inactive) | 101 | 101 | -5.6% (inactive) | -5.08% (inactive)
CCNC(=O)N(C(=O)NCC)n1c(C)nnc1C | 100 | 90% (inactive) | 100% (inactive) | 105% (inactive) | 104% (inactive) | 18.7% (inactive) | 85.3 | 104 | -5.33% (inactive) | 1.48% (inactive)
CCn1c(=S)sc2nc(C)sc21 | 94 | 100% (inactive) | 94% (inactive) | 96.6% (inactive) | 93.7% (inactive) | 3.59% (inactive) | 90.1 | 93.7 | -4.27% (inactive) | 1.94% (inactive)
c1ccc(-n2cnc3cc(NCc4ccccn4)ccc32)cc1 | 109 | 90.5% (inactive) | 109% (inactive) | 102% (inactive) | 86.4% (inactive) | 2.47% (inactive) | 84 | 86.4 | -5.27% (inactive) | 2.7% (inactive)
O=C(NC1CCCCCC1)C1c2ccccc2C(=O)N1Cc1cccnc1 (stereo not given) | 108 | 99.5% (inactive) | 108% (inactive) | 74.3% (inactive) | 90.1% (inactive) | -12.5% (inactive) | 103 | 90.1 | 0.13% (inactive) | -7.3% (inactive)
CC(C)(C)n1nc2c(c1NC(=O)COc1ccc(Cl)cc1)CSC2 | 97.5 | 79.5% (inactive) | 97.5% (inactive) | 80.5% (inactive) | 91.4% (inactive) | -10.3% (inactive) | 102 | 91.4 | -5% (inactive) | -0.16% (inactive)
CCOc1ccccc1N(CC(=O)NC1CCCC1)C(=O)CCCC(=O)Nc1ccccn1 | 91 | 93.5% (inactive) | 91% (inactive) | 106% (inactive) | 112% (inactive) | 15.3% (inactive) | 96.3 | 112 | -2.16% (inactive) | 6.03% (inactive)
O=C(Nc1cccc(O)c1)c1ccccc1 | 93 | 123% (inactive) | 93% (inactive) | 78% (inactive) | 95.2% (inactive) | -7.51% (inactive) | 103 | 95.2 | -5% (inactive) | -7.05% (inactive)
Cc1ccc(C)c(N2CCN(C(=O)C3CCN(S(=O)(=O)c4c(C)noc4C)CC3)CC2)c1 | 104 | 72% (inactive) | 104% (inactive) | 74.8% (inactive) | 83.4% (inactive) | 27.8% (inactive) | 55.6 | 83.4 | -2.89% (inactive) | -3.97% (inactive)
c1ccc(CNc2c3c(nc4ncnn24)CCCC3)nc1 | 95.5 | 83.5% (inactive) | 95.5% (inactive) | 109% (inactive) | 85.2% (inactive) | -4.29% (inactive) | 89.5 | 85.2 | -5.34% (inactive) | -3.33% (inactive)
COc1ccc(-c2cc(C(F)(F)F)n3nc(C(=O)N4CCOCC4)nc3n2)cc1 | 88 | 116% (inactive) | 88% (inactive) | 101% (inactive) | 94.1% (inactive) | 4.48% (inactive) | 89.6 | 94.1 | -0.64% (inactive) | -4.17% (inactive)
